Screens deposited in PubChem BioAssay by The Scripps Research Institute Molecular Screening Center.
Hits are enriched below; roughly 4% of the tested compounds scored in any of these assays.
TAAR1 ag: agonists of human TAAR1 | Q96RJ0 | CHO RD-HGA16 TAAR1, Fluo-8 calcium fluorescence; vehicle wells 0%, saturating PEA agonist 100% | activation, % at 3 µM | 360,000 tested, 0.99% active | AID 624467;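 active = activation above the mean activation of all test compounds in the run plus 3 SD, cut at about 38% in these data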
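Repeats: no replicates (n 1) | Material: CHO-derived RD-HGA16 cells with stable Gα16 and human TAAR1 | Technique: Kinetic Fluo-8 calcium fluorescence | Schedule: 17-24 h seeding, 75 min 37 °C dye, 30 min RT | Evaluation: % activation from peak over basal fluorescence ratio, DMSO-to-PEA scaled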
CHO parental Ca: counter-screen for OX1R antagonists: effect in parental CHO cells; parental CHO-K1, ATP-induced calcium, Fluo-8 fluorescence; inhibition, % at 5.6 µM; 330,000 tested, 0.63% active; AID 463079;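 active = inhibition above that plate's mean sample inhibition plus 3 SD, cut at about 26% in these data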;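 also: 0% = ATP-challenged DMSO wells and 100% = DMSO wells without ATP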
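material = parental CHO cells | also added = ATP as calcium-mobilizing challenge | dosing = single point at 5.6 µM | detection = intracellular calcium via Fluo-8 no-wash fluorescent dye | read-out = % inhibition | benchmarks = low control ATP plus DMSO, high control DMSO only | repeats = one well per compound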
OX1R antag-1: blocks the human orexin 1 receptor; O43613; OX1R-expressing cells, FRET antagonist read-out; inhibition, % at 6.6 µM; 330,000 tested, 1.8% active; AID 485270; in the data active = inhibition mostly above about 38%, no sharp cut-off; inactive = mostly below about 40%;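 also: 0% = agonist challenge alone and 100% = reference antagonist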
Target sequence (O43613 whole entry, looked up): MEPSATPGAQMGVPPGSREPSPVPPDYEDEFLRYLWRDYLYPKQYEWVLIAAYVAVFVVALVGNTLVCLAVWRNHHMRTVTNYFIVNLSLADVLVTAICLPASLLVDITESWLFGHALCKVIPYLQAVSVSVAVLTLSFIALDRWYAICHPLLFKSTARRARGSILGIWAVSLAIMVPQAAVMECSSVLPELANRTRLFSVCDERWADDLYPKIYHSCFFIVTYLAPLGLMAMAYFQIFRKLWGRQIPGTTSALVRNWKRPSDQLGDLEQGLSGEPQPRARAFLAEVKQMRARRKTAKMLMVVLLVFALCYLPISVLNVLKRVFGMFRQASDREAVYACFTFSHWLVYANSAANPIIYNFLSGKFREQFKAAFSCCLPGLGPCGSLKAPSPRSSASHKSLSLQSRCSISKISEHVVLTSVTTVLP
OX1R antag-2: antagonists of human orexin 1 receptor; 330,000 tested, 0.43% active; inhibition, % at 5 µM; AID 434989; CHO/OX1R cells, Fluo-8 calcium fluorescence, orexin A; O43613;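 active = inhibition above its plate's threshold, mean inhibition of all tested compounds on the plate plus 3 SD, cut at about 37% in these data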;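 also: 0% = orexin A challenge wells and 100% = SB-334867-A antagonist wells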
TAAR1 antagonist: antagonists of human TAAR1; 360,000 tested, 1.5% active; Q96RJ0; CHO RD-HGA16 TAAR1, Fluo-8 calcium fluorescence, antagonist; inhibition, % at 3 µM; AID 624466;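 active = inhibition above a per-plate cutoff, the mean inhibition of test compounds on that plate plus 3 SD, cut at about 49% in these data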;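 also: 0% = DMSO plus EC80 beta-PEA response and 100% = DMSO alone without agonist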
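Test system: RD-HGA16 CHO cells with stable hTAAR1 and Gα16 / Probe or stimulus: EC80 β-phenethylamine stimulus / Times: seeding 17-24 h prior, 75-min 37 °C, 30-min RT dye loading / Detection: Fluo-8 calcium-sensitive fluorescence / Read-out basis: % inhibition scaled between DMSO and EC80 PEA controls / Repeats: singlicate, one well per test compound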
TAAR1 ag conf: confirmation of human TAAR1 agonists; shares compounds with TAAR1 ag; CHO RD-HGA16 TAAR1, Fluo-8 calcium fluorescence; scaled: DMSO 0%, maximal phenethylamine 100%; activation, % at 3 µM; 2,400 tested, 82% active;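 active = activation above a cutoff set at the run's mean compound activation plus 3 SD, cut at about 39% in these data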
Ga16 ag counter: counter-screen for TAAR1 agonists: nonselective agonists in parental cells. shares compounds with TAAR1 ag. CHO-Ga16 parental, Fluo-8 calcium fluorescence; normalized to maximal ATP response, DMSO zero. activation, % at 3 µM. 2,400 tested, 50% active. AID 651787;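 active = activation above the run cutoff, the mean activation over all tested wells plus 3 SD, cut at about 12% in these data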;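 also: 0% = DMSO wells and 100% = maximal ATP response on the peak over basal ratio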
TAAR1 desens: counter-screen for human TAAR1 agonists: agonists that desensitize TAAR1; CHO RD-HGA16 hTAAR1, Fluo-8 calcium, beta-PEA response inhibition; AID 651951; shares compounds with TAAR1 ag; inhibition, % at 3 µM; 2,400 tested, 46% active;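 active = inhibition above the run cutoff, the mean inhibition of all test compounds plus 3 SD, cut at about 49% in these data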;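 also: beta-PEA stimulus applied at its EC80; loss of beta-PEA calcium signal after compound pretreatment read as receptor desensitization; 0% = DMSO with beta-PEA at EC80 and 100% = DMSO alone without agonist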
Ga16 antag count: nonselective Ga16 antagonist in TAAR1 agonist counter-screen. 2,400 tested, 39% active. inhibition, % at 3 µM. CHO-Ga16 ATP-induced calcium, Fluo-8 fluorescence. AID 651952. shares compounds with TAAR1 ag;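 active = inhibition above the plate's mean compound inhibition plus 3 SD, computed per plate, cut at about 22% in these data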;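 also: 0% = EC80 ATP with DMSO and 100% = DMSO wells without ATP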
Starred values were filed as active, the others as inactive; nt = not tested or not shown; ! = a repeat was not active.

SMILES	TAAR1 ag	CHO parental Ca	OX1R antag-1	OX1R antag-2	TAAR1 antagonist	TAAR1 ag conf	Ga16 ag counter	TAAR1 desens	Ga16 antag count
CCOCCCN(C(=O)CNC(=O)c1ccco1)C(C(=O)NC1CCCC1)c1cccc(OC)c1 (stereo not given)	-2	-19	17	-17	8	nt	nt	nt	nt
O=C1Nc2ccccc2/C1=N/c1sc2c(c1C(=O)NCCc1ccccc1)CCCC2	83*	-26	20	-9	71*	50*	19*	27	22*
CCOC(=O)c1c(C)[nH]c(C(=O)CN2C(=O)NC(CC)(c3ccccc3)C2=O)c1C (stereo not given)	53*	-27	-5	-25	20	34	12*	20	10
COc1cccc(OCCCN2CCC(C(O)(c3ccccc3)c3ccccc3)CC2)c1	42*	nt	nt	nt	37	23	13*	13	26*
CCN(Cc1ccccc1)c1ccc(/C=C(\C#N)c2ccccn2)cc1	4	-24	25	-25	-4	nt	nt	nt	nt
NC(=O)c1nsc(C(=O)N(CC(=O)NC2CCCC2)c2cnc3ccccc3c2)c1N	nt	-11	13	-13	nt	nt	nt	nt	nt
O=C(Cc1ccc(Cl)cc1)NC(=S)Nc1ccccc1N1CCOCC1	65*	10	12	7	52*	72*	44*	57*	34*
CC1CCN(C2=NC(=O)/C(=C/c3cn(-c4ccccc4)nc3-c3cccc(S(=O)(=O)N(C)C)c3)S2)CC1	-1	-20	19	-36	-11	nt	nt	nt	nt
Cc1nn(-c2ccccc2)nc1C(=O)Nc1ccccc1C(=O)NCC1CC1	3	nt	nt	nt	-7	nt	nt	nt	nt
O=[N+]([O-])c1ccc(NC(=S)N2CCc3ccccc3C2)cc1	60*	-11	10	-19	30	81*	11	63*	22*
Cc1oc(-c2ccccc2Cl)nc1CS(=O)CC(=O)NC1CC1 (stereo not given)	6	-10	13	-3	-11	nt	nt	nt	nt
CC(c1ccccc1C(O)(c1ccccc1)c1ccccc1)N(C)C (stereo not given)	114*	30*	5	32	74*	113*	70*	98*	63*
Cc1ccc(NS(=O)(=O)c2ccc(NC(=O)N3CCCCC3)cc2)cc1	52*	-3	-2	1	-4	46*	14*	15	21
Cc1cc(C)cc(NC(=O)Nc2cccnc2)c1	18	nt	nt	nt	-5	nt	nt	nt	nt
COc1ccc(C(=O)Nc2nc(OCC(F)(F)F)cnc2/C=C\c2ccccc2)c(OC)c1	1	nt	nt	nt	-10	nt	nt	nt	nt
CCOC(=O)Cc1csc(NC(=O)c2ccc(F)cc2)n1	1	-11	3	-7	14	nt	nt	nt	nt
CCOc1ccc(NS(=O)(=O)c2ccc(NC(=S)NC(C)=O)cc2)cc1	85*	-4	10	6	22	75*	48*	53*	33*
Cc1ccc(NS(=O)(=O)c2ccc(C(=O)NCC(c3ccco3)N(C)C)cc2)cc1 (stereo not given)	105*	-2	-11	6	54*	108*	49*	65*	33*
COc1cc(CN2CCCC(C(=O)c3ccc(C(C)(C)C)cc3)C2)cc(OC)c1O (stereo not given)	54*	-15	7	-24	-8	18	9	-2	10
C[C@H]1[C@H](c2ccccc2)Oc2cccc(NCCc3ccccc3)c2S(=O)(=O)N1Cc1cccc(F)c1	61*	nt	nt	nt	7	41*	4	2	3
Cc1cc([N+](=O)[O-])nn1CC(=O)N1CCc2ccccc2C1	61*	-2	24	-19	-2	45*	8	12	5
CC(C)c1cccc(C(C)C)c1NC(=O)COC(=O)c1ccc2c(c1)S(=O)(=O)c1ccccc1C2=O	3	-8	16	-11	-18	nt	nt	nt	nt
COc1cccc(Nc2nc(C(N)Cc3ccc(F)cc3)cs2)n1 (stereo not given)	62*	nt	nt	nt	24	38*	20*	23	29*
Cc1cc(S(=O)(=O)N2CCCCC2CCNC(=O)C(=O)NCC2CCCO2)ccc1F (stereo not given)	0	-6	19	-18	-4	nt	nt	nt	nt
Cc1cccc(S(=O)C(c2ccccc2)c2ccccc2)c1 (stereo not given)	2	nt	nt	nt	-16	nt	nt	nt	nt
SMILES	TAAR1 ag	CHO parental Ca	OX1R antag-1	OX1R antag-2	TAAR1 antagonist	TAAR1 ag conf	Ga16 ag counter	TAAR1 desens	Ga16 antag count
CCc1c(-c2ccc(F)cc2)ncn1CCc1ccccc1OC	3	nt	nt	nt	-24	nt	nt	nt	nt
CC(OC(=O)CCN=C1NS(=O)(=O)c2ccccc21)C(=O)Nc1ccc(S(N)(=O)=O)cc1 (stereo not given)	-1	2	-4	9	3	nt	nt	nt	nt
c1ccc(N/N=C(\Cc2ncc[nH]2)c2ccccc2)cc1	nt	-14	9	-20	nt	nt	4	nt	9
CCCCc1c(-c2ccccc2OC)ncn1Cc1ccccc1Cl	4	nt	nt	nt	23	nt	nt	nt	nt
CCC1(c2ccc(F)cc2)NC(=O)N(CC(=O)Nc2ccccc2Cl)C1=O (stereo not given)	80*	-6	-7	-10	17	72*	36*	33	19
O=C(NC(c1ccc(-c2ccccc2)cc1)c1cnccn1)C1CCN(CCCOc2ccccc2)CC1 (stereo not given)	21	nt	nt	nt	28	nt	nt	nt	nt
COCCN(CCOC)C(=O)[C@H](CCc1ccccc1)NC(=O)[C@H]1O[C@@H](n2cnc3c(N)ncnc32)[C@H](O)[C@@H]1O	0	nt	nt	nt	-7	nt	nt	nt	nt
COc1ccc(C(=O)NC(C)c2cnn(-c3ccccn3)c2C)o1 (stereo not given)	0	-4	16	-9	-2	nt	nt	nt	nt
Oc1ccc(C2CNCCc3c2cc(O)c(O)c3Cl)cc1 (stereo not given)	62*!	0	13	-5	13	81*	0	76*	10
O=C(Nc1ccc(N2CCOCC2)nc1)c1ccccc1Cl	8	2	2	-19	-17	nt	nt	nt	nt
Cc1ccc(OCC(O)CNCc2ccccc2)cc1C (stereo not given)	6	-20	13	-21	-28	nt	nt	nt	nt
O=C(NCCc1ccccc1)c1nc2nc(-c3cccs3)cc(C(F)(F)F)n2n1	84*	-15	32	-11	84*	91*	4	90*	18
CCc1c(Cc2cccc(F)c2)ncn1CCc1ccccc1OC	40*	nt	nt	nt	-18	50*	5	15	13
